The source of these data is ChEMBL document CHEMBL1123911, “Dopamine agonists: effects of charged and uncharged analogues of dopamine” (1987).

Test [1] is filed under the species Rattus norvegicus. The experiment in a line: Ability to inhibit the K+-induced release of [3H]acetylcholine in dopamine depleted striatal slices at 0.1 uM. It is filed as functional. On the set-up: scale not given: the % may be the effect or the level left. Put shortly: (§1)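 Striatal slices in Krebs–Ringer bicarbonate with 0.6 mM ascorbic acid, 0.03 mM Na₂EDTA and 11 mM glucose, gassed with 95% O₂/5% CO₂. Slices were labelled 20 min with [³H]choline, then superfused at 0.5 mL/min. Drug was added 10 min before and during 12.5 mM K⁺ (Na⁺-compensated) for 10 min. K⁺-evoked fractional tritium release above baseline is given as % of drug-free control, ±SEM.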

For test [2], the species on record is Rattus norvegicus. The experiment in a line: Ability to inhibit the K+-induced release of [3H]acetylcholine in normal striatal slices at 0.1 uM. It is filed as functional. On the set-up: scale not given: the % may be the effect or the level left. Put shortly: as §1
For test [3], the species on record is Rattus norvegicus. Nature of the test: Ability to inhibit the K+-induced release of [3H]acetylcholine in normal striatal slices at 30 uM. It is filed as functional. On the set-up: scale not given: the % may be the effect or the level left. Put shortly:
(§2)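 Striatal slices in Krebs–Ringer bicarbonate with 0.6 mM ascorbic acid, 0.03 mM Na2EDTA and 11 mM glucose, gassed 95% O2/5% CO2, labelled 20 min with [3H]choline, then superfused at 0.5 mL/min. At 55 min, 12.5 mM K+ (Na+ lowered equimolarly) was applied for 10 min, with drug present from 10 min before. Scintillation counting gave fractional tritium release above spontaneous outflow, expressed as % of drug-free control.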

Test [4] is filed under the species Rattus norvegicus. The experiment in a line: Ability to inhibit the K+-induced release of [3H]Acetylcholine in normal striatal slices at 60 uM. It is filed as functional. Set-up: scale not given: the % may be the effect or the level left. Put shortly: as §1
Test [5] is filed under the species Rattus norvegicus. Nature of the test: Ability to inhibit the K+-induced release of [3H]acetylcholine in normal striatal slices at 1 uM. In kind it is functional. On the set-up: scale not given: the % may be the effect or the level left. Summed up: as §1
The species entered for test [6] is Rattus norvegicus. The experiment in a line: Ability to inhibit the K+-induced release of [3H]Acetylcholine in dopamine depleted striatal slices at 30 uM. In kind it is functional. On the set-up: scale not given: the % may be the effect or the level left. Put shortly:
as §2

The species named for test [7] is Rattus norvegicus. Nature of the test: Inhibition of stimulation of [3H]- acetylcholine release in rat striatal tissue. It is filed as functional, Striatum. Put shortly: as §2

For `CN1CCc2cccc3c2[C@H]1Cc1ccc(O)c(O)c1-3` [APOMORPHINE], the Control worked out at 56% in test [1] and 60% in test [2].

Compound `C[S+]([O-])CCc1ccc(O)c(O)c1` (stereo not given) registered a Control in test [3] of 101%.

Consider `NC[C@H](O)c1ccc(O)c(O)c1` [NOREPINEPHRINE], for which the Control is on record as 101% in test [3] and 85% in test [4].

The compound `C[N+]1(C)CCc2cccc3c2[C@H]1Cc1ccc(O)c(O)c1-3` gave a Control in test [5] of 59%.

In the case of `NCCc1ccc(O)c(O)c1` [DOPAMINE], the figures for the Control in test [5] and in test [3] were 70% and 40%, respectively.

Turning to `C[S+](C)CCc1ccc(O)c(O)c1.[I-]`, the Control in test [6] was 61%; in test [3] it was 50%.

In test [3], `C[Se]CCc1ccc(O)c(O)c1` showed a Control of 95%.

In the case of `CSCCc1ccc(O)c(O)c1`, the results for the Control in test [6] and in test [3] were 100% and 82%, respectively. In test [7], the Inhibition was determined as 18%.

Take `C[N+](C)(C)CCc1ccc(O)c(O)c1.[I-]`: the Control came out at 53% in test [6] and 52% in test [3].

Take `C[S+](C)CC(O)c1ccc(O)c(O)c1.[I-]` (stereo not given): in test [3], the Control is on record as 113%.

`CS(=O)(=O)CCc1ccc(O)c(O)c1`: in test [3], the Control was found to be 122%.

With `C[Se+](C)CCc1ccc(O)c(O)c1.[I-]`, the Control in test [6] came to 47%; in test [3] it was 57%.
